15 compounds from paper PMC3755765 (ChemMedChem, 2013) can be followed below.

Series [1] deals with Human Foreskin Fibroblasts (HFF). Briefly: Toxicity for host cells. Particulars: for Parasite tissue culture assay HFF (HFF toxicity): human foreskin fibroblasts, highest concentration tested 10 μM.
Series [2] relates to T. gondii tachyzoites. Briefly: Parasite tissue culture assay: inhibition of T. gondii tachyzoites in HFF. In kind it is cell-based, Toxoplasma gondii. Particulars: for MIC50 / IC50: Toxoplasma gondii; for Activity in the parasite-based assay: T. gondii tachyzoites.
In series [3] the target is T1, TgENR (Toxoplasma gondii, UniProt Q6UCJ9).
T1 sequence (Q6UCJ9 28-417): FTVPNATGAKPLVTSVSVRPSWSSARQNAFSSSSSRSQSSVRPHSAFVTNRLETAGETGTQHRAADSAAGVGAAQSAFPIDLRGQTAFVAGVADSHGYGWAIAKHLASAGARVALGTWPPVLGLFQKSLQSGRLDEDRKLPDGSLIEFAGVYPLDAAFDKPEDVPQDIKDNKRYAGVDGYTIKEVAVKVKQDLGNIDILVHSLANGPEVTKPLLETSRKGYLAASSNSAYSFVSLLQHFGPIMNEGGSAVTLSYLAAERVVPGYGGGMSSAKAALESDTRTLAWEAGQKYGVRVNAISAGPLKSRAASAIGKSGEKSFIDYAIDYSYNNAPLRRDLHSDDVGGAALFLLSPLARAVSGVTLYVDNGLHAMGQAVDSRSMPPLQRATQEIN
As to the kind of experiment: TgENR enzyme assay. In kind it is biochemical. Particulars: for inhibition at 1 µM: read-out: Cpd. conc. [1 μM]/% Inh.: percentage of inhibition of TgENR; for Activity in the enzyme-based assay: purified TgENR.

In series [4] the test system is P. falciparum strain D6 (CDC/Sierra Leone). As to the kind of experiment: Malaria SYBR Green I-based fluorescence assay, strain D6. Format: cell-based. Particulars: Plasmodium falciparum, D6, 72 h, read-out: SYBR Green D6 IC50. Summed up: (§1)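 Late-ring or early-trophozoite parasites at 0.3% starting parasitemia and 2% hematocrit were added to plates predosed with quadruplicate 12-point two-fold dilutions in DMSO (final […]), with mefloquine as reference. Plates were incubated 72 h at 37°C under 5% CO2/5% O2/90% N2, lysed with Tris/EDTA/Triton X/saponin buffer with SYBR Green I (final 10x), kept dark 24 h at RT, and read as RFU. A chloroquine batch control at 2000 ng/ml validated each run.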

The test system of series [5] is P. falciparum strain TM91C235 (WRAIR, Thailand, chloroquine resistant). Briefly: Malaria SYBR Green I-based fluorescence assay, strain TM91C235. Format: cell-based. Particulars: Plasmodium falciparum, 72 h, read-out: SYBR Green C235 IC50. The gist of the method: as §1
The nature of series [6]: Toxicity in mice. Format: in vivo.
Series [7] has as its system human cryopreserved hepatocytes. As to the kind of experiment: Intrinsic clearance in human cryopreserved hepatocytes. Format: in vitro ADME.
Assay in series [8]: as above
In kind it is in vitro ADME. Particulars: human.

Series [9] in a line: Intrinsic clearance in human liver microsomes. In kind it is in vitro ADME. A general note: Microsomes from liver hold many membrane-bound enzymes, among them those of drug oxidation.
Series [10] relates to T. gondii. Briefly: T. gondii mouse infection model. In kind it is in vivo. Particulars: mice; for Effect on parasite burden compared to triclosan (Xenogen camera images): 10mg/ml; for Effect on parasite growth in vivo: 50mg/kg (results not shown).
Series [11] in a line: Experimental Caco-2 permeability. Particulars: human, Caco-2. In general terms: Caco-2 monolayers are a common model of the intestinal barrier.
In series [12] the test system is Caco-2. Briefly: Experimental Caco-2 permeability. Particulars: experimental, Contract Research Organization.
Series [13] is described as follows: in vitro. Particulars: human, Caco-2.
[14] abbreviates: 72 h, read-out: Parasite tissue culture assay MIC50.
The mark [15] stands for this setting: 75 mg/kg, day 5 after infection, 75 mg/kg.

Values after ≈ are worked out from the molar mass of the structure shown. Values joined by “and” are separate entries in the source; they are usually repeats but may differ in a detail not shown here. Equal entries are not always repeated. “Also recorded” adds a separate entry of the source. Where two headings read alike, the source gives them in different places.

As to `Oc1cc(Cn2ccnn2)ccc1Oc1ccc(Cl)cc1Cl` [Compound 9c, 2-(2,4-Dichlorophenoxy)-5-(1H-1,2,3-triazol-1-ylmethyl)phenol], in [1], the “Parasite tissue culture assay HFF (HFF toxicity)” value (“Parasite tissue culture assay HFF” for short) was over 10 µM. Also, the MIC50 in series [2] (setting [14]) was determined as 10 µM (≈ 3.36 µg/mL). For the same compound, the IC50 was 130 nM in series [3]; 4.71 µM and 1.58 µg/mL in series [4]; over 2 µg/mL in series [5]. In addition, the inhibition at 1 µM in series [3] was found to be 93%.

As to `Oc1cc(Cl)ccc1Oc1ccc(Cn2ccnn2)cc1Cl` [Compound 16c, 5-Chloro-2-[2-chloro-4-[(1H-1,2,3-triazol-1-yl)methyl]phenoxy]phenol], in [1], the “Toxicity to the host cells” value is on record as “without apparent toxicity to the host cells”. The “Parasite tissue culture assay HFF” value in [1] is over 10 µM. For the same compound, in [6], the “Toxicity in mice relative to triclosan (fold less toxic)” value was determined as 10 fold. In [7] (after 60 min), this compound displayed a Compound left unmetabolized of 20%. In series [7] (after 120 min), this compound showed a Compound remained intact of 5%. The half-life in series [8] was 29 min; in series [9] it was over 60 min. Besides, the MIC50 in [2] (setting [14]) was determined as 0.25 µM (≈ 0.084 µg/mL). For the same compound, the IC50 in series [2] (read-out: IC50 (MIC50) against Toxoplasma gondii tachyzoites) is 250 nM. Besides, the “Effect on parasite burden in vivo” value is reported as “neither of those analogs reduced the parasite burden; also recorded: no effect” in [10] (10 mg/kg) and “protected the mice by decreasing parasite burden; also recorded: effective in reducing parasite burden” in [10] (setting [15]). The “Effect on parasite burden compared to triclosan (Xenogen camera images)” value in series [10] was “reduced effect”. Besides, the “Effect on parasite growth in vivo” value in series [10] was “not evident”. Also, in [3], the inhibition at 1 µM stood at 91%. This compound gave a Papp in [11] of 26.3 ×10⁻⁶ cm/s.

Consider `O=C(Nc1ccccc1)c1ccc(Oc2ccc(Cl)cc2Cl)c(O)c1` [Compound 30a, 4-(2,4-Dichlorophenoxy)-3-hydroxy-N-phenylbenzamide], for which the “Parasite tissue culture assay HFF” value in series [1] is over 10 µM. Further, in [2] (setting [14]), the MIC50 was over 10 µM. The inhibition at 1 µM in [3] turned out to be 7%. Further, the IC50 in series [4] and in series [5] was over 2 µg/mL each time.

Consider `CCCCN(CCCC)C(=O)c1ccc(Oc2ccc(Cl)cc2Cl)c(O)c1` [Compound 30b, 4-(2,4-Dichlorophenoxy)-3-hydroxy-N,N-dibutylbenzamide], for which the “Parasite tissue culture assay HFF” value in [1] was over 10 µM. Also, the MIC50 in series [2] (setting [14]) is over 10 µM. Moreover, in series [3], the inhibition at 1 µM was found to be 44%. Further, the IC50 is 400 nM and 0.166 µg/mL in series [4]; 600 nM and 0.247 µg/mL in series [5].

Consider `O=C(c1ccc(Oc2ccc(Cl)cc2Cl)c(O)c1)N1CCOCC1` [Compound 30c, [4-(2,4-Dichlorophenoxy)-3-hydroxyphenyl](morpholin-4-yl)methanone], for which the “Parasite tissue culture assay HFF” value in series [1] was over 10 µM. In addition, the MIC50 in [2] (setting [14]) was over 10 µM. Besides, in series [3], the inhibition at 1 µM was 43%. Moreover, the IC50 in series [4] and in series [5] was over 2 µg/mL throughout.

Turning to `CCCCCCNC(=O)c1ccc(Oc2ccc(Cl)cc2Cl)c(O)c1` [Compound 30d, 4-(2,4-Dichlorophenoxy)-N-hexyl-3-hydroxybenzamide], the “Parasite tissue culture assay HFF” value in series [1] is over 10 µM. Further, the MIC50 in [2] (setting [14]) was over 10 µM. In addition, the inhibition at 1 µM in series [3] amounted to 30%. For the same compound, the IC50 in series [4] and in series [5] was over 2 µg/mL each time.

Regarding `Cc1cc(CC(=O)NCc2ccc(Oc3ccc(Cl)cc3O)c(Cl)c2)on1` [Compound 37c, N-[3-Chloro-4-(4-chloro-2-hydroxyphenoxy)benzyl]-2-(3-methyl-1,2-oxazol-5-yl)acetamide], in [6], the “Toxicity in mice relative to triclosan (fold less toxic)” value amounted to 10 fold. In series [2] (setting [14]), the MIC50 is over 10 µM. Moreover, the “Effect on parasite burden in vivo” value in series [10] (10 mg/kg) is “neither of those analogs reduced the parasite burden; also recorded: no effect”; in series [10] (setting [15]) it was “protected the mice by decreasing parasite burden; also recorded: effective in reducing parasite burden”. In addition, in series [10], the “Effect on parasite burden compared to triclosan (Xenogen camera images)” value is reported as “reduced effect”. The “Effect on parasite growth in vivo” value in series [10] is on record as “not evident”. Besides, the inhibition at 1 µM in [3] came out at 96%.

For `Oc1cc(CNc2ccccc2)ccc1Oc1ccc(Cl)cc1Cl` [Compound 39a, 2-(2,4-Dichlorophenoxy)-5-[(phenylamino)methyl]phenol], the “Parasite tissue culture assay HFF” value in [1] is over 10 µM. Besides, in [2] (setting [14]), the MIC50 is 10 µM (≈ 3.6 µg/mL). Moreover, the IC50 in series [3] is 130 nM; in series [4], 4.56 µM and 1.64 µg/mL; in series [5] it was over 2 µg/mL. In addition, the inhibition at 1 µM in series [3] worked out at 96%.

In the case of `Oc1cc(CNC2CCCCC2)ccc1Oc1ccc(Cl)cc1Cl` [Compound 39b, 5-[(Cyclohexylamino)methyl]-2-(2,4-dichlorophenoxy)phenol], the “Parasite tissue culture assay HFF” value in series [1] is over 10 µM. The “Activity in the parasite-based assay” value in series [2] is “activity comparable to or better than that of triclosan”. The MIC50 in series [2] (setting [14]) was determined as 4 µM (≈ 1.47 µg/mL). In [3], the “Activity in the enzyme-based assay” value was “completely inactive” and the inhibition at 1 µM is 34%. Further, the IC50 in [4] was 30 nM and 0.0119 µg/mL. Moreover, the IC50 in [5] was 80 nM and 0.0276 µg/mL.

Turning to `CCCCCCNCc1ccc(Oc2ccc(Cl)cc2Cl)c(O)c1` [Compound 39c, 2-(2,4-Dichlorophenoxy)-5-[(hexylamino)methyl]phenol], the “Activity in the parasite-based assay” value in [2] was “activity comparable to or better than that of triclosan”. In addition, the MIC50 in [2] (setting [14]) came out at 3 µM (≈ 1.1 µg/mL). Also, in series [3], the “Activity in the enzyme-based assay” value was “completely inactive” and the inhibition at 1 µM worked out at 16%. Further, the IC50 in series [4] is 2.75 µM and 0.857 µg/mL. The IC50 in series [5] was over 2 µg/mL.

Take `CCC(=O)c1ccc(Oc2ccc(Cl)cc2Cl)c(O)c1` [Compound 43a, 1-[4-(2,4-Dichlorophenoxy)-3-hydroxyphenyl]propan-1-one]: the “Parasite tissue culture assay HFF” value in series [1] was over 10 µM. Also, the “Activity in the parasite-based assay” value in series [2] is “ineffective”. The IC50 was over 10000 nM in [2] (setting [14]); 2.75 µM and 0.857 µg/mL in series [4]; over 2 µg/mL in [5]. Further, in series [3], the “Activity in the enzyme-based assay” value was “only weak activity; also recorded: only weak inhibition”. In addition, the inhibition at 1 µM in series [3] came out at 85%.

As for `O=C(c1ccccc1)c1ccc(Oc2ccc(Cl)cc2Cl)c(O)c1` [Compound 43b, [4-(2,4-Dichlorophenoxy)-3-hydroxyphenyl](phenyl)methanone], in series [1], the “Parasite tissue culture assay HFF” value is over 10 µM. Further, the “Activity in the parasite-based assay” value in [2] is given as “ineffective”. In addition, the MIC50 in series [2] (setting [14]) was over 10 µM. In addition, in series [3], the IC50 came out at 750 nM, the “Activity in the enzyme-based assay” value was “only weak activity; also recorded: only weak inhibition” and the inhibition at 1 µM turned out to be 78%. Also, the IC50 in [4] was over 2 µg/mL. Besides, the IC50 in [5] is over 2 µg/mL.

Turning to `Oc1cc(Cl)ccc1Oc1ccc(Cl)cc1Cl` [Triclosan, triclosan, reference compound], the “Parasite tissue culture assay HFF” value in [1] is over 10 µM. In [2] (setting [14]), the IC50 was 250 nM and the MIC50 was 3 µM (≈ 0.869 µg/mL). In addition, the “Effect on parasite burden in vivo” value in [10] (10 mg/kg) is “effective; also recorded: demonstrated efficacy”. Moreover, the inhibition at 1 µM in series [3] came out at 97%.

Compound `COc1cc2c(c(OC)c1OC)-c1ccc(OC)c(=O)cc1[C@@H](NC(C)=O)CC2` [colchicines, reference compound] had a Caco-2 permeability in series [12] of 0.1 ×10⁻⁶ cm/s.

For the compound `CC(C)NCC(O)COc1cccc2ccccc12` (centres unmarked) [propranolol], in [13], the Papp worked out at 51.1 ×10⁻⁶ cm/s.

As a reminder, the MIC50 is the lowest concentration that inhibits either 50% of growth or 50% of the strains tested, depending on the study. The half-life is the time needed for the level to fall by half in the phase considered. A low value points to rapid decline. For orientation: Papp means a coefficient for how fast a substance crosses the barrier.
